Calls of active or inactive are those of the source. No cut-off for these calls is given here.
Experiments:
[1] = Cmax in mouse plasma at 60 mg/kg, po; type: ADME, organism-based; parameters: dose 60 mg/kg, route po
[2] = Aqueous stability of the compound at pH 1.2 assessed as compound decomposition measured after 24 hrs by HPLC analysis; type: physicochemical; conditions: aqueous solution, read-out: Drug degradation
How it was run: (§1)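 Compounds at 10 μg/mL in Japanese Pharmacopoeia 17th ed. disintegration-test fluids (first fluid pH 1.2, second fluid pH 6.8), with 10% DMSO if needed, held at 37 °C. HPLC run at start and at 24 h. Decomposition derived from peak areas as residual content.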

[3] = test system: Mus musculus; test: In vivo inhibition of entero-peptidase in mouse assessed as increase in fecal protein content at 60 mg/kg, po; type: functional, organism-based
How it was run: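 HFD-fed male mice (D12079B diet, 14–21 weeks old) dosed orally at 60 mg/kg, with 0.5% methylcellulose as vehicle. Whole feces collected overnight and fecal protein output determined.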

[4] = Cmax in mouse plasma at 10 mg/kg, sc; type: ADME, organism-based; parameters: dose 10 mg/kg, route sc
[5] = Tmax in mouse plasma at 10 mg/kg, sc; type: ADME, organism-based
[6] = Tmax in mouse plasma at 60 mg/kg, po; type: ADME, organism-based
[7] = MRT in mouse plasma at 10 mg/kg, sc; type: ADME, organism-based
[8] = MRT in mouse plasma at 60 mg/kg, po; type: ADME, organism-based
[9] = Aqueous stability of the compound at pH 6.8 assessed as compound decomposition measured after 24 hrs by HPLC analysis; type: physicochemical; conditions: aqueous solution, read-out: Drug degradation; how it was run: as §1
[10] = Oral bioavailability in non-fasted Sprague-Dawley rat plasma at 1 mg/kg administered as cassette dose by LC/MS/MS analysis; type: ADME, organism-based; conditions: in vivo, BLD = below limit of detection
How it was run: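 Non-fasted SD rats given cassette oral dose of 1 mg/kg, suspended in 0.5% methylcellulose. Plasma obtained from collected blood; compound measured by LC–MS/MS.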

[11] = test system: Rattus norvegicus; test: Anti-obesity activity in diet-induced obese F344/Jcl rat model assessed as reduction in food intake at 1 to 10 mg/kg, po administered for 28 days; type: functional, organism-based; conditions: dose 1-10 mg/kg, time 28.0 day
How it was run: (§2)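 Male DIO F344/Jcl rats fed HFD D12451 (45 kcal % fat, 20 kcal % protein, 35 kcal % carbohydrate) from six weeks of age. Oral dosing in 0.5% methylcellulose vehicle starts at 36 weeks of age and continues 4 weeks. Body weight recorded every 1–4 days. n = 6 per group; mean ± SD; Dunnett's t-test or one-tailed Williams' test vs vehicle.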

[12] = test system: Rattus norvegicus; test: Anti-obesity activity in diet-induced obese F344/Jcl rat model assessed as increase in fecal protein output at 1 to 10 mg/kg, po measured on day 28; type: functional, organism-based; conditions: dose 1-10 mg/kg, time 28.0 day
How it was run: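 Male DIO F344/Jcl rats on HFD D12451 (45 kcal % fat), n = 6 per group. Oral dosing at 1, 3 or 10 mg/kg in 0.5% methylcellulose vehicle for 4 weeks from 36 weeks of age. Fecal protein output measured; mean ± SD; statistics vs vehicle.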

[13] = test system: Rattus norvegicus; test: Anti-obesity activity in diet-induced obese F344/Jcl rat model assessed as body weight loss administered orally for 28 days measured every 4 days; type: functional, organism-based; conditions: route po, time 4.0 weeks, DDE = dose-dependent effect; how it was run: as §2
[14] = biological target: Enteropeptidase (Homo sapiens) (UniProt P98073); test: Inhibition of human recombinant Enteropeptidase assessed as inhibition based on initial velocity using 5FAM-Abu-Gly-Asp -Asp-Asp -Lys-Ile-Val-Gly-Gly-Lys-(CPQ2)-Lys-Lys-NH2 as substrate by fluorescence based plate reader method; conditions: TDE = time-dependent effect
Sequence of Enteropeptidase (Homo sapiens) (P98073 2-784 limits assumed): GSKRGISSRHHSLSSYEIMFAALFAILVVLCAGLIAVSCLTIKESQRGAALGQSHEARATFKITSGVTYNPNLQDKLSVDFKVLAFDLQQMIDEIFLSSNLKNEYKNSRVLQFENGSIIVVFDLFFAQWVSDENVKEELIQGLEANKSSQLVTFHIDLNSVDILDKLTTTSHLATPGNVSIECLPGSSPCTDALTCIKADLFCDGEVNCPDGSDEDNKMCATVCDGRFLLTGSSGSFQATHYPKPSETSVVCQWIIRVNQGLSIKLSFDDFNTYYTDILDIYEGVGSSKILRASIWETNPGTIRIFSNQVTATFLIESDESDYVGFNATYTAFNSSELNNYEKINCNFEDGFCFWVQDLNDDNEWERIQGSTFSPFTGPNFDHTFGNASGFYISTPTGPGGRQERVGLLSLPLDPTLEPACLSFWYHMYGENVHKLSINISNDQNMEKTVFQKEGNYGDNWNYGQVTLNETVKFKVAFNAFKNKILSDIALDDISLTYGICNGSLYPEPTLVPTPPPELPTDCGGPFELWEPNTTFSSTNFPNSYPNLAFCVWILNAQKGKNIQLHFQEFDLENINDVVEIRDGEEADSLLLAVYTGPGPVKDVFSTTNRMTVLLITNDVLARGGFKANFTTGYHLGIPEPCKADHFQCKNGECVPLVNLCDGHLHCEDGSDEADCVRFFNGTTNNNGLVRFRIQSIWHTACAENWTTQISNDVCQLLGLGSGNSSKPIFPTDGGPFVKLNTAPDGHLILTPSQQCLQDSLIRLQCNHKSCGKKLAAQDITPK
Sequence of Enteropeptidase (Homo sapiens) (P98073 785-1019 limits assumed): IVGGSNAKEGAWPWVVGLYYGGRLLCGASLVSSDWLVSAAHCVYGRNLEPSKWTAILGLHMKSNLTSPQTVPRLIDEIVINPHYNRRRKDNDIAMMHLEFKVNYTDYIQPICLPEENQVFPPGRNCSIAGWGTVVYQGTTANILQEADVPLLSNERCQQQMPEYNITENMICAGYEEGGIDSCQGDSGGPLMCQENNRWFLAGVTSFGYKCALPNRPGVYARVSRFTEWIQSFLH
How it was run: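 Human recombinant enzyme prepared as a 24 mU/mL solution in 50 mM tricine pH 8.0, 0.01% Tween 20, 10 mM CaCl2. Compound in DMSO/buffer mixed with 2.1 μM substrate solution; enzyme added to start the reaction at room temperature. Fluorescence (ex 485/em 535 nm) read at 6 min. Inhibition taken relative to no-compound and no-enzyme controls. IC50 with 95% CI.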

[15] = Permeability of the compound at pH 7.4 by PAMPA; type: ADME; conditions: read-out: permeability
[16] = Permeability of the compound at pH 5.0 by PAMPA; type: ADME; conditions: read-out: permeability

Row | SMILES | degraded at 24 h [2] | degraded at 24 h [9] | inhibition [14] | Papp [15] | Papp [16] | other results
1 | N=C(N)Nc1ccc(C(=O)Oc2cccc(CC(=O)N[C@@H](CC(=O)O)C(=O)O)c2)cc1 | 2.8% | 5.8% |  |  |  | 
2 | N=C(N)Nc1ccc(C(=O)Oc2cccc(C3=NO[C@](CC(=O)O)(C(=O)O)C3)c2)cc1 |  |  |  |  |  | F [10]: Bld; Activity [11]: Active; Activity [12]: Active; Activity [13]: Dde
3 | CS(=O)(=O)O.N=C(N)Nc1ccc(C(=O)Oc2ccccc2)cc1 |  |  | Tde | < 0.2 ×10⁻⁶ cm/s | < 0.2 ×10⁻⁶ cm/s | 
4 | N=C(N)Nc1ccc(C(=O)Oc2ccc(CC(=O)NCC(=O)O)cc2)cc1.O=C(O)C(F)(F)F |  |  | Tde | 0.2 ×10⁻⁶ cm/s | 0.2 ×10⁻⁶ cm/s | 

Now from value to compound, other results behind:

Row | degraded at 24 h [2] | degraded at 24 h [9] | inhibition [14] | Papp [15] | Papp [16] | SMILES | other results
5 | 2.5% | 5% |  |  |  | Cl.N=C(N)Nc1ccc(C(=O)Oc2ccc(CC(=O)N[C@@H](CC(=O)O)C(=O)O)cc2)cc1 | Cmax [1]: 1360 ng/mL; inhibition [3]: Active; Cmax [4]: 13400 ng/mL; Tmax [5]: 0.5 h; Tmax [6]: 1.67 h; MRT [7]: 0.98 h; MRT [8]: 5.07 h
6 | 3.9% | 8.6% |  |  |  | N=C(N)Nc1ccc(C(=O)Oc2cccc(C(=O)N[C@@H](CC(=O)O)C(=O)O)c2)cc1 | 

Reference: ChEMBL document CHEMBL5126593, “Design, Synthesis, and Biological Evaluation of a Novel Series of 4-Guanidinobenzoate Derivatives as Enteropeptidase Inhibitors with Low Systemic Exposure for the Treatment of Obesity” (J Med Chem, 2022)
